# Reference: ChEMBL document CHEMBL5678810
# Calls of active or inactive are those of the source. The rule behind the calls is not given here.
# Experiments:
# [1] = target: Serine/threonine-protein kinase MARK1 (Homo sapiens) (UniProt Q9P0L2); test: Inhibition of T7 bacteriophage fused human MARK1 at 10 uM by KINOMEscan analysis relative to control; values are per cent of control
# [2] = target: Tyrosine-protein kinase receptor UFO (Homo sapiens) (UniProt P30530); test: Inhibition of T7 bacteriophage fused human AXL at 10 uM by KINOMEscan analysis relative to control
# [3] = target: Ephrin type-B receptor 3 (Homo sapiens) (UniProt P54753); test: Inhibition of T7 bacteriophage fused human EPHB3 at 10 uM by KINOMEscan analysis relative to control
# [4] = target: cAMP-dependent protein kinase catalytic subunit PRKX (Homo sapiens) (UniProt P51817); test: Inhibition of T7 bacteriophage fused human PRKX at 10 uM by KINOMEscan analysis relative to control
# [5] = target: Phosphatidylinositol 4,5-bisphosphate 3-kinase catalytic subunit gamma isoform (Homo sapiens) (UniProt P48736); test: Inhibition of T7 bacteriophage fused human PIK3CG at 10 uM by KINOMEscan analysis relative to control
# [6] = target: Ephrin type-A receptor 2 (Homo sapiens) (UniProt P29317); test: Inhibition of T7 bacteriophage fused human EPHA2 at 10 uM by KINOMEscan analysis relative to control; values are per cent of control
# [7] = target: Dual specificity mitogen-activated protein kinase kinase 5 (Homo sapiens) (UniProt Q13163); test: Inhibition of T7 bacteriophage fused human MEK5 at 10 uM by KINOMEscan analysis relative to control; values are per cent of control
# [8] = test system: Mast/stem cell growth factor receptor Kit (Homo sapiens), P10721 [D816H]; test: Inhibition of T7 bacteriophage fused human KIT D816H mutant at 10 uM by KINOMEscan analysis relative to control
# [9] = target: Mitogen-activated protein kinase 11 (Homo sapiens) (UniProt Q15759); test: Inhibition of T7 bacteriophage fused human p38-beta at 10 uM by KINOMEscan analysis relative to control; values are per cent of control
# [10] = target: Serine/threonine-protein kinase ICK (Homo sapiens) (UniProt Q9UPZ9); test: Inhibition of T7 bacteriophage fused human ICK at 10 uM by KINOMEscan analysis relative to control; values are per cent of control
# [11] = target: Dual specificity protein kinase CLK2 (Homo sapiens) (UniProt P49760); test: Inhibition of T7 bacteriophage fused human CLK2 at 10 uM by KINOMEscan analysis relative to control; values are per cent of control
# [12] = target: Calcium/calmodulin-dependent protein kinase kinase 1 (Homo sapiens) (UniProt Q8N5S9); test: Inhibition of T7 bacteriophage fused human CAMKK1 at 10 uM by KINOMEscan analysis relative to control
# [13] = target: Serine/threonine-protein kinase PAK 3 (Homo sapiens) (UniProt O75914); test: Inhibition of T7 bacteriophage fused human PAK3 at 10 uM by KINOMEscan analysis relative to control
# [14] = target: Casein kinase I isoform alpha (Homo sapiens) (UniProt P48729); test: Inhibition of T7 bacteriophage fused human CSNK1A1 at 10 uM by KINOMEscan analysis relative to control
# [15] = target: cAMP-dependent protein kinase catalytic subunit alpha (Homo sapiens) (UniProt P17612); test: Inhibition of T7 bacteriophage fused human PKAC-alpha at 10 uM by KINOMEscan analysis relative to control
# [16] = target: Rhodopsin kinase GRK1 (Homo sapiens) (UniProt Q15835); test: Inhibition of T7 bacteriophage fused human GRK1 at 10 uM by KINOMEscan analysis relative to control; values are per cent of control
# [17] = target: Homeodomain-interacting protein kinase 4 (Homo sapiens) (UniProt Q8NE63); test: Inhibition of T7 bacteriophage fused human HIPK4 at 10 uM by KINOMEscan analysis relative to control
# [18] = target: Serine/threonine-protein kinase DCLK1 (Homo sapiens) (UniProt O15075); test: Inhibition of T7 bacteriophage fused human DCAMKL1 at 10 uM by KINOMEscan analysis relative to control; values are per cent of control
# [19] = target: Activin receptor type-1B (Homo sapiens) (UniProt P36896); test: Inhibition of T7 bacteriophage fused human ACVR1B at 10 uM by KINOMEscan analysis relative to control
# [20] = target: Macrophage colony-stimulating factor 1 receptor (Homo sapiens) (UniProt P07333); test: Inhibition of T7 bacteriophage fused human CSF1R at 10 uM by KINOMEscan analysis relative to control; values are per cent of control
# [21] = target: Calcium/calmodulin-dependent protein kinase type II subunit beta (Homo sapiens) (UniProt Q13554); test: Inhibition of T7 bacteriophage fused human CAMK2B at 10 uM by KINOMEscan analysis relative to control
# [22] = target: Myosin light chain kinase family member 4 (Homo sapiens) (UniProt Q86YV6); test: Inhibition of T7 bacteriophage fused human MYLK4 at 10 uM by KINOMEscan analysis relative to control; values are per cent of control
# [23] = target: CDK4/Cyclin D3 (Homo sapiens) (UniProt P11802+P30281); test: Inhibition of T7 bacteriophage fused human CDK4-cyclinD3 at 10 uM by KINOMEscan analysis relative to control; type: protein-complex assay
# [24] = target: Ephrin type-A receptor 3 (Homo sapiens) (UniProt P29320); test: Inhibition of T7 bacteriophage fused human EPHA3 at 10 uM by KINOMEscan analysis relative to control
# [25] = target: Serine/threonine-protein kinase BRSK2 (Homo sapiens) (UniProt Q8IWQ3); test: Inhibition of T7 bacteriophage fused human BRSK2 at 10 uM by KINOMEscan analysis relative to control
# [26] = test system: Leucine-rich repeat serine/threonine-protein kinase 2 (Homo sapiens), Q5S007 [A2016T]; test: Inhibition of drug-resistant GFP-tagged LRRK2 A2016T mutant phosphorylation at Ser910 residue (unknown origin) transfected in HEK293 cells upto 3 uM incubated for 90 mins by immunoblot analysis; type: cell-based
# Method in brief: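 HEK293 cells stably expressing GFP-LRRK2 variants, grown in DMEM with 10% FBS, 2 mM glutamine and penicillin/streptomycin. Compound added from DMSO stock (final DMSO ≤1%) at increasing concentrations for 90 min, DMSO control. Cells were PBS-washed and lysed in Triton X-100 lysis buffer. Lysates were run on 8% SDS-PAGE and immunoblotted with rabbit monoclonals against pSer910, pSer935 and total LRRK2.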
# [27] = target: Leucine-rich repeat serine/threonine-protein kinase 2 (Homo sapiens) (UniProt Q5S007); test: Inhibition of LRRK2 phosphorylation at Ser910 residue in EBV immortalized human derived lymphoblastoid cells at 0.01 to 3 uM incubated for 90 mins by immunoblot analysis; type: cell-based; settings: Lymphoblastoid cell, dose 0.01-3 µM
# Chain of Calcium/calmodulin-dependent protein kinase type II subunit beta (Homo sapiens) (Q13554 whole entry, the tested form may be a part): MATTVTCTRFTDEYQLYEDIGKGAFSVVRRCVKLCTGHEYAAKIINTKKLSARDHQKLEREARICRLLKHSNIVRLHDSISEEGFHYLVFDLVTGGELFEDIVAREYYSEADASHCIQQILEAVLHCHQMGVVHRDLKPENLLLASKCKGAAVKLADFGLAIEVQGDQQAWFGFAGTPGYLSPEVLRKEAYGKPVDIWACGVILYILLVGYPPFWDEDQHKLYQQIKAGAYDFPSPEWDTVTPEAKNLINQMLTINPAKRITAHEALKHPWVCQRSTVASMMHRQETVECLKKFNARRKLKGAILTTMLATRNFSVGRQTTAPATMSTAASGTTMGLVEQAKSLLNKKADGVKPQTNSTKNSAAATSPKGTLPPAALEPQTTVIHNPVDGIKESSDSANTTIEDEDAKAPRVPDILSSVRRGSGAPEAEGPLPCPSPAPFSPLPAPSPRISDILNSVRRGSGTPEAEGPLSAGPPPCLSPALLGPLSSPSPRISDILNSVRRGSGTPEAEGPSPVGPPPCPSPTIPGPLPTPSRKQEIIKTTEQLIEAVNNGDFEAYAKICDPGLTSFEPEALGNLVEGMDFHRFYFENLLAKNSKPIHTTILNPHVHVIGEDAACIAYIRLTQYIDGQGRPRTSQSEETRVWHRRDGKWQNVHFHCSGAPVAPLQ
# Chain of Ephrin type-B receptor 3 (Homo sapiens) (P54753 whole entry, the tested form may be a part): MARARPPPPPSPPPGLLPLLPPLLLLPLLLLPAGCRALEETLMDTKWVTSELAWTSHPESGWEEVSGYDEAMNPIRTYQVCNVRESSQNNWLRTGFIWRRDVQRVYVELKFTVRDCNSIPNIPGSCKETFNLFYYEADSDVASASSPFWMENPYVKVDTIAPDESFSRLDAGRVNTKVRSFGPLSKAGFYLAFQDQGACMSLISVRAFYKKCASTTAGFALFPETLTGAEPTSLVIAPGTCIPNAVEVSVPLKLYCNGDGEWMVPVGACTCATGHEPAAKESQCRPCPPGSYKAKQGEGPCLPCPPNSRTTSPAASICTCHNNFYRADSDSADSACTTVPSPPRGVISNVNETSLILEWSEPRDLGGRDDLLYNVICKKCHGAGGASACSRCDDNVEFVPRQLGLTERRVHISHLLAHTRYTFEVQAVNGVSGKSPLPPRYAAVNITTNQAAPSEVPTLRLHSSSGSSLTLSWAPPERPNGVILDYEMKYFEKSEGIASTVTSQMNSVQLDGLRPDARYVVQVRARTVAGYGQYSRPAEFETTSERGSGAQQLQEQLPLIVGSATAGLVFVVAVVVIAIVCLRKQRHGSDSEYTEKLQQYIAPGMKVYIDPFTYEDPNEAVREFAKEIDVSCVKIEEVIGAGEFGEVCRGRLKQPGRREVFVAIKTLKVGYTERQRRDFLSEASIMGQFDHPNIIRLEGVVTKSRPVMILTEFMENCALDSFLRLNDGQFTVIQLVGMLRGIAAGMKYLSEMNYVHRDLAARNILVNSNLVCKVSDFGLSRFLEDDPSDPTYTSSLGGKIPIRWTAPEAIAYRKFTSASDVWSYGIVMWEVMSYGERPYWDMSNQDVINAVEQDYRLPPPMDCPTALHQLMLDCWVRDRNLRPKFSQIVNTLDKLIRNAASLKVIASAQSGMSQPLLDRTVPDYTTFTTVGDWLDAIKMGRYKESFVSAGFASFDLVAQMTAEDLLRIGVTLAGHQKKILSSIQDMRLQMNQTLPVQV
# Chain of Ephrin type-A receptor 3 (Homo sapiens) (P29320 whole entry, the tested form may be a part): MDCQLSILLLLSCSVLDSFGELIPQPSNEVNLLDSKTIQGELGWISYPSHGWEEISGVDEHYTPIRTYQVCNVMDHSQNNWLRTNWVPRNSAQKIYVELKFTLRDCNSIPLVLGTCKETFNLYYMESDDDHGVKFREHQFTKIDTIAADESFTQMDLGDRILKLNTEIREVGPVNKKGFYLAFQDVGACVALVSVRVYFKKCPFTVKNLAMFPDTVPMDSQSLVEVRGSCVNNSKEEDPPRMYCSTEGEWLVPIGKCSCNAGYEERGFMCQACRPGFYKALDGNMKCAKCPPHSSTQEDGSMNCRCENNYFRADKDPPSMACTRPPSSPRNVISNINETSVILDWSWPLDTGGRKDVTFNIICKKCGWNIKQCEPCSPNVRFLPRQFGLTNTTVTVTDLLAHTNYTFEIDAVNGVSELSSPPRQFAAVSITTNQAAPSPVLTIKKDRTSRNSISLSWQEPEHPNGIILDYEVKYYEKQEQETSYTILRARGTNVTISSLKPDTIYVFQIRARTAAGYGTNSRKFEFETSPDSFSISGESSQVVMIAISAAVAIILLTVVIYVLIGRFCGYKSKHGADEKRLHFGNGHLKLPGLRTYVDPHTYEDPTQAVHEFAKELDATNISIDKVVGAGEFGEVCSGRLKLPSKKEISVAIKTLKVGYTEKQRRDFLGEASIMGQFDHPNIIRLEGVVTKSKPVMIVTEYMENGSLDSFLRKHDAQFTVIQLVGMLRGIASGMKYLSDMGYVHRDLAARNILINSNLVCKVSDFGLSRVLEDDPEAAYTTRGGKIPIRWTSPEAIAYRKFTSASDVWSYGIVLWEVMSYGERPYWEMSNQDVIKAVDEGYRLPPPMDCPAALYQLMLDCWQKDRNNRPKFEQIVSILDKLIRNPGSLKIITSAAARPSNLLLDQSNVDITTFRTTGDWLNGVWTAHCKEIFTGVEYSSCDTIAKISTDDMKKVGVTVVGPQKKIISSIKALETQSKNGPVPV
# Chain of Serine/threonine-protein kinase PAK 3 (Homo sapiens) (O75914 whole entry, looked up, the tested form may be a part, canonical isoform): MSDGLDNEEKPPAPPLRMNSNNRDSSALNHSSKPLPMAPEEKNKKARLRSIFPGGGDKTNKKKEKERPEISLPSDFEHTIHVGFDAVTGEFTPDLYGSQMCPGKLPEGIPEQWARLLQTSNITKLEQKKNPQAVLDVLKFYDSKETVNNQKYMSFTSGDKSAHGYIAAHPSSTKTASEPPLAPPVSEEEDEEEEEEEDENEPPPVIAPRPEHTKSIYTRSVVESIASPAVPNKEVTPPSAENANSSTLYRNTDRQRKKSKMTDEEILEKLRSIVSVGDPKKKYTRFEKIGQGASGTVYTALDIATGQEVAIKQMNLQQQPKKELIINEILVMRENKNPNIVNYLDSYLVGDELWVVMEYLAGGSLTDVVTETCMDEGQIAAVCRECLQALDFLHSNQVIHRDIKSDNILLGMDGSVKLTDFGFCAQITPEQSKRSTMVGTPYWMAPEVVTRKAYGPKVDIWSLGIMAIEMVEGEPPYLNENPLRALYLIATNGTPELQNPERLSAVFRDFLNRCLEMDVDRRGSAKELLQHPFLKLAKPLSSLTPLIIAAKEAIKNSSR
# Chain of Mitogen-activated protein kinase 11 (Homo sapiens) (Q15759 whole entry, the tested form may be a part): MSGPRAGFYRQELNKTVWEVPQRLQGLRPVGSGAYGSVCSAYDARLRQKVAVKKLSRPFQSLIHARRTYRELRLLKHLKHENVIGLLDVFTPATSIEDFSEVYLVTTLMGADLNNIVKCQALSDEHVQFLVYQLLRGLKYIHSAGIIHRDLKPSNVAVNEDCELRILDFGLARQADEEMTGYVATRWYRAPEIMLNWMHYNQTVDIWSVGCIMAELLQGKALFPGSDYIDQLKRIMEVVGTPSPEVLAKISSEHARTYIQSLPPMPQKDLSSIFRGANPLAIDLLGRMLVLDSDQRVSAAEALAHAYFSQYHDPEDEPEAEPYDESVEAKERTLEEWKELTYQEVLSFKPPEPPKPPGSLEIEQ
# Chain of Serine/threonine-protein kinase DCLK1 (Homo sapiens) (O15075 whole entry, the tested form may be a part): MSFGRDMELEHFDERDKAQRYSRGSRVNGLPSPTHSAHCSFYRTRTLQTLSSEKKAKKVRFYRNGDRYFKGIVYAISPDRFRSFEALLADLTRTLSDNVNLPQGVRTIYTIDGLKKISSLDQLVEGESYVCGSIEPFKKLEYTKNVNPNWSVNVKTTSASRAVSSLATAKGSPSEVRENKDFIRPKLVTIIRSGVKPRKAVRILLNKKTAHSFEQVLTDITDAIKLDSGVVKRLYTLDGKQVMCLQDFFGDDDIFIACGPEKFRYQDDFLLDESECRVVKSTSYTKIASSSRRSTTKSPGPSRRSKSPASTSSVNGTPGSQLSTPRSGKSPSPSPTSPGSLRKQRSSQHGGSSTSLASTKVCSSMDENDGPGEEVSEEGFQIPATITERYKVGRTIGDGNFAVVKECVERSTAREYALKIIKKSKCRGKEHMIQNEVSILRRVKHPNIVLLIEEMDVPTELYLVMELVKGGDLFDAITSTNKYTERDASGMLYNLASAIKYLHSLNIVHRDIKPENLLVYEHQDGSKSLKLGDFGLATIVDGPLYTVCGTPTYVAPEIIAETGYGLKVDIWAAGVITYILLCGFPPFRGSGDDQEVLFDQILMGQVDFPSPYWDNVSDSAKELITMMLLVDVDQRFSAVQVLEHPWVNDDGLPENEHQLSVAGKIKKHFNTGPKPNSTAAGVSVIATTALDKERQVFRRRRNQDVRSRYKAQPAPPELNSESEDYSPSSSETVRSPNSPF
# Chain of Serine/threonine-protein kinase BRSK2 (Homo sapiens) (Q8IWQ3 whole entry, the tested form may be a part): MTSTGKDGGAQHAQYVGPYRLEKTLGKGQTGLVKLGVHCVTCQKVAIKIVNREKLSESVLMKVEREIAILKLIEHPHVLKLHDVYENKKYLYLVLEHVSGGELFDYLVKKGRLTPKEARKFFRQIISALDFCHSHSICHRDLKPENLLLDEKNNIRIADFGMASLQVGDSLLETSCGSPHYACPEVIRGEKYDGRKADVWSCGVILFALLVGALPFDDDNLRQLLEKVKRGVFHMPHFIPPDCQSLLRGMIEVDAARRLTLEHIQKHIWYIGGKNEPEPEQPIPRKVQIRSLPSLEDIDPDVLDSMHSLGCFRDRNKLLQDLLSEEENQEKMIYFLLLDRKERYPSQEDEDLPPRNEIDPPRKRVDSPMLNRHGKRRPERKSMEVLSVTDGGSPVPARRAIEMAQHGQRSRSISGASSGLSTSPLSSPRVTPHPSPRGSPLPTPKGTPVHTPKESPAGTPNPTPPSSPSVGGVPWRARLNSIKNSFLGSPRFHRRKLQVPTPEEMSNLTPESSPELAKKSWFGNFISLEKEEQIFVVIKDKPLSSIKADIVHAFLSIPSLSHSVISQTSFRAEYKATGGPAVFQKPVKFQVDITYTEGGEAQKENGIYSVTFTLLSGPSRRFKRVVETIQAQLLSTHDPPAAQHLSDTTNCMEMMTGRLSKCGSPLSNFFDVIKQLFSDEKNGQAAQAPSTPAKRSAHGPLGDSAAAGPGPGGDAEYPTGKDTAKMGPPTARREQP
smiles,measurement,setting,value
COc1cc(N2CCC(N3CCN(C)CC3)CC2)ccc1Nc1ncc2c(n1)N(C)c1ccccc1C(=O)N2C,residual activity,[1],87%
same,inhibition,[2],100%
same,inhibition,[3],100%
same,inhibition,[4],99%
same,inhibition,[5],15%
same,residual activity,[6],92%
same,residual activity,[7],85%
same,inhibition,[8],100%
same,residual activity,[9],60%
same,residual activity,[10],90%
same,residual activity,[11],72%
same,inhibition,[12],73%
same,inhibition,[13],83%
same,inhibition,[14],100%
same,inhibition,[15],100%
same,residual activity,[16],91%
same,inhibition,[17],100%
same,residual activity,[18],4.2%
same,inhibition,[19],100%
same,residual activity,[20],98%
same,inhibition,[21],62%
same,residual activity,[22],80%
same,inhibition,[23],100%
same,inhibition,[24],100%
same,inhibition,[25],64%
CCOc1cc(C(=O)N2CCC(N3CCN(C)CC3)CC2)ccc1Nc1ncc2c(n1)N(C1CCCC1)c1ccccc1C(=O)N2C,inhibition,[26],inactive
same,inhibition,[27],inactive
